SENP1 FRET inh – blocks the human SENP1 SUMO protease catalytic domain | Q9P0U3 | recombinant SENP1 catalytic domain, CyPet-SUMO1-YPet FRET cleavage | inhibition, % at 10 µM | actives 0.21% (n = 360,000) | AID 624204;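 active = inhibition at least 30% at 10 µM, raw YFP signal under a set limit, fluorescence ratio 0.5 to 1.5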;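 also: 0% = enzyme with DMSO and 100% = no enzyme wells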
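material = recombinant human SENP1 catalytic domain, His6-tagged | quantity = 20 pM enzyme | reagent = 25 nM SUMO1 FRET substrate | compound dosing = 10 µM single point, 0.5% DMSO | timing = 50 min enzyme reaction, room temperature, light-protected | detection = FRET, CFP and YFP emission | control set = no-enzyme low, enzyme-DMSO high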
HNF4A DNA FP – change in binding of human HNF4 alpha to DNA; P41235; HNF4a-FITC DNA binding, fluorescence polarization, 1 h; activity change, % at 10 µM; actives 0.3% (n = 360,000); in the data active = activity change above about 30%, passing the limit was not always enough
TPT1 inh – C. albicans TPT1 enzyme inhibition; recombinant caTPT1, FP RNA substrate dephosphorylation; inhibition, % at 5 µM; actives 0.81% (n = 300,000); AID 1962;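 active = inhibition above the mean of all tested compounds plus 3 SD, set per screening campaign, cut at about 24% in these data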;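 also: plate controls were DMSO alone for no effect and ferristatin control at 100 nM for full effect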
Rpn11 inh – inhibitors of human proteasome Rpn11; O00487; human 26S proteasome, Ub4-pepOG fluorescence polarization; 20S core pre-blocked with epoxomicin; calls only at 20 µM; actives 0.59% (n = 360,000); AID 588493;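 active = inhibition at 20 µM, scaled to each plate's controls, above about 33%, limit read from the data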
Target sequence (O00487 whole entry, looked up): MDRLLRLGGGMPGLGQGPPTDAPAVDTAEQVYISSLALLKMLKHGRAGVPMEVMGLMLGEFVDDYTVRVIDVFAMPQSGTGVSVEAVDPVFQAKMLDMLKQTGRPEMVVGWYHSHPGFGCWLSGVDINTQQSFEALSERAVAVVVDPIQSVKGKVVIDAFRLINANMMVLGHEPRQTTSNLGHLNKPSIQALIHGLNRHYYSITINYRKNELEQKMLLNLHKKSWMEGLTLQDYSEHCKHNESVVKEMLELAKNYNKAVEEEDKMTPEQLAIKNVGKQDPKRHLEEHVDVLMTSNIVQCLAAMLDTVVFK
UBC9 SUMO inh – blocks human SUMOylation mediated by UBC9; AID 2006; actives 0.36% (n = 290,000); inhibition, % at 35 µM; HTRF SUMOylation assay, SAE1/SAE2 + UBC9, in vitro; P63279; in the data active = inhibition above about 50%, passing the limit was not always enough
Target sequence (P63279 whole entry, looked up): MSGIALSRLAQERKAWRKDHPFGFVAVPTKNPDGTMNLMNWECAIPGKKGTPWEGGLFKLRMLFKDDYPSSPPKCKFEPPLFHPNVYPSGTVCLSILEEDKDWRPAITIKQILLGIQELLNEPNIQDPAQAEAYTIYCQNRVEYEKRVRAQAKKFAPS
CSN inh – blocks human CSN-mediated cullin deneddylation. Q92905. Purified CSN, SCF-Nedd8-OG deneddylation, fluorescence polarization. inhibition, % at 12.5 µM. actives 0.38% (n = 360,000). AID 651999;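 active = pattern-corrected inhibition above about 35%, with an unprinted fluorescence ratio check between 0.5 and 1.5, limit read from the data, passing the limit was not always enough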;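 also: 0% = enzyme with substrate and 100% = substrate without enzyme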
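Test system: Human Csn5 produced in HEK293T cells | Compound: 12.5 µM single point | Times: 90 min, room temperature | Signal: Fluorescence polarization readout | Read-out basis: % inhibition of substrate cleavage by Csn5 | Controls: no-enzyme wells high, enzyme-with-substrate wells low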
The depositor's hits bear a star. The list is not random: actives were taken first. Their share in the collection is about 1.8%.

Results for COc1ccc(-c2c(-c3ccsc3)oc(=O)c3cc(OC)c(OC)cc23)cc1 ?
SENP1 FRET inh: -2; HNF4A DNA FP: 1; Rpn11 inh: inactive; CSN inh: 0

What do the screens show for `Cc1ccccc1C(=O)N1CCC(C(=O)Nc2sccc2C(N)=O)CC1`?
SENP1 FRET inh: -1; HNF4A DNA FP: 0; Rpn11 inh: inactive; CSN inh: 3

Results for O=C(N/N=C/c1cccnc1)c1cccc(Cl)c1 ?
SENP1 FRET inh: 1; HNF4A DNA FP: 0; TPT1 inh: 1; Rpn11 inh: inactive; UBC9 SUMO inh: -2; CSN inh: 1

Results for COc1ccc(-c2ccc(-c3noc(-c4ccccc4C)n3)c(OC)n2)cc1 ?
SENP1 FRET inh: -24; HNF4A DNA FP: 11; TPT1 inh: 8; Rpn11 inh: inactive; UBC9 SUMO inh: 6; CSN inh: 3

How did Fc1ccc2nc(N3CCCC3)sc2c1 do in these assays?
SENP1 FRET inh: -1; HNF4A DNA FP: 34*; TPT1 inh: -1; Rpn11 inh: inactive; UBC9 SUMO inh: 3; CSN inh: -6

How did O=C(O)CCN1C(=O)/C(=C\c2ccncc2)SC1=S do in these assays?
SENP1 FRET inh: 3; HNF4A DNA FP: -6; TPT1 inh: 0; Rpn11 inh: inactive; UBC9 SUMO inh: -2; CSN inh: -2

What do the screens show for `CCOC(=O)c1cc(-c2ccc(N3CCOCC3)cc2)nn1-c1ccccc1C(=O)O`?
SENP1 FRET inh: -9; HNF4A DNA FP: -49; TPT1 inh: 3; Rpn11 inh: active; UBC9 SUMO inh: 36; CSN inh: 30

How did CC(C)Cc1nnc(NC(=O)CC(C)c2ccccc2)s1 (stereo not given) do in these assays?
SENP1 FRET inh: -3; HNF4A DNA FP: 2; TPT1 inh: 0; Rpn11 inh: inactive; UBC9 SUMO inh: -2; CSN inh: 4

Results for CC(C)(C)OC(=O)NC1CC2CCCC(C1)N2Cc1ccccc1 (stereo not given) ?
SENP1 FRET inh: 0; HNF4A DNA FP: 0; Rpn11 inh: inactive; UBC9 SUMO inh: -3; CSN inh: 0

Results for COC(=O)c1c(NC(=O)c2ccccc2)sc(C(N)=O)c1C ?
SENP1 FRET inh: -3; HNF4A DNA FP: -2; TPT1 inh: 2; Rpn11 inh: inactive; UBC9 SUMO inh: 8; CSN inh: 9

How did CC(C)n1c(O)c(N=NC(=O)CNC(=O)Cc2ccc(Cl)cc2)c2ccccc21 do in these assays?
SENP1 FRET inh: 4; HNF4A DNA FP: 0; TPT1 inh: 1; Rpn11 inh: inactive; UBC9 SUMO inh: 10; CSN inh: 4

How did COc1ccc(-c2cc(-c3ccccc3)n3ncnc3n2)cc1 do in these assays?
SENP1 FRET inh: -1; HNF4A DNA FP: -3; TPT1 inh: 0; Rpn11 inh: inactive; UBC9 SUMO inh: 53*; CSN inh: 1

How did COCCCn1c(C(=O)Nc2ccc3c(c2)OCO3)cc2c(=O)n3cccc(C)c3nc21 do in these assays?
SENP1 FRET inh: -29; HNF4A DNA FP: 29; Rpn11 inh: inactive; CSN inh: 42*

How did O=C(Nc1cccc(Cl)c1)Nn1cnnc1 do in these assays?
SENP1 FRET inh: 11; HNF4A DNA FP: 4; TPT1 inh: 2; Rpn11 inh: inactive; UBC9 SUMO inh: 51*; CSN inh: 0

How did O=C1/C(=C/c2ccco2)SC(=S)N1C1CCS(=O)(=O)C1 (stereo not given) do in these assays?
SENP1 FRET inh: -8; HNF4A DNA FP: 9; TPT1 inh: 3; Rpn11 inh: inactive; UBC9 SUMO inh: 61*; CSN inh: 13

Results for CCOC(=O)c1ccc(N/C=C/C(=O)c2ccc(OC)c(OC)c2)cc1 ?
SENP1 FRET inh: -52; HNF4A DNA FP: -2; TPT1 inh: 1; Rpn11 inh: inactive; UBC9 SUMO inh: 20; CSN inh: 101*

Screens from PubChem.
